Active and inactive are the calls of the source. The calls are words filed in the database; no cut-off is given here.
How the values were obtained:
[1] = biological target: T1, NAD-dependent protein deacetylase sirtuin-1 (Homo sapiens, UniProt Q96EB6); experiment: Inhibition of human SIRT1 deacetylation activity using H3K9Ac as substrate preincubated for 15 mins in presence of NAD+ followed by substrate addition by HPLC analysis
T1 sequence (Q96EB6 whole entry): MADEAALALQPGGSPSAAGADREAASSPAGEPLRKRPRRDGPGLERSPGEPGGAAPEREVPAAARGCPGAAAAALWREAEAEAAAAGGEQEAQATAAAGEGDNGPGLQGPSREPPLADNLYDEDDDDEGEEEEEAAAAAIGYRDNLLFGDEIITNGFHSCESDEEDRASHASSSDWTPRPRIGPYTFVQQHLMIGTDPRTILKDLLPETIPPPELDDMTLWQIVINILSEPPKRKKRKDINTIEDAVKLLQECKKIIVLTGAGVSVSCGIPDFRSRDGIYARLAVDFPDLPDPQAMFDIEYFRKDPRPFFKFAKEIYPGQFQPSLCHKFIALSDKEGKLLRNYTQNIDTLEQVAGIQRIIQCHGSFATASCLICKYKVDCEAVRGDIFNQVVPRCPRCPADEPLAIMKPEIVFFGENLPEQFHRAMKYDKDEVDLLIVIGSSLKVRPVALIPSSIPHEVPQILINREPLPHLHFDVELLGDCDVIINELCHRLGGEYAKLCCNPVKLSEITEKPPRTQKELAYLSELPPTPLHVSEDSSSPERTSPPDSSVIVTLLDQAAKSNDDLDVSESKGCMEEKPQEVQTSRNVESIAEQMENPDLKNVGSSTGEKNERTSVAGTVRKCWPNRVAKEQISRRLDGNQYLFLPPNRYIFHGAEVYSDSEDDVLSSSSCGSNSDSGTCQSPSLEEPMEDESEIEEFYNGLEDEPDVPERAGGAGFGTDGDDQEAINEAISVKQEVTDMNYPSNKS
Method in brief: (§1)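 In vitro sirtuin reaction mixture with compound at a range of concentrations. Compound was preincubated with NAD+ and the enzyme before the substrate peptide was added. IC50 taken from the concentration series.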

[2] = biological target: NAD-dependent protein deacylase sirtuin-5, mitochondrial (Homo sapiens, UniProt Q9NXA8); experiment: Inhibition of human SIRT5 deacetylation activity using H3K9Ac as substrate preincubated for 15 mins in presence of NAD+ followed by substrate addition by HPLC analysis; method in brief: as §1
[3] = biological target: T2, Protein cereblon/NAD-dependent protein deacetylase sirtuin-2 (Homo sapiens) (UniProt Q8IXJ6+Q96SW2); experiment: Protac activity at CRBN/SIRT2 in human BT549 cells assessed as SIRT2 degradation at 5 to 10 uM after 48 hrs by immunoblot analysis; type: cell-based; settings: BT-549, dose microM 5-10, time 48.0 hrs
Method in brief: (§2)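 Cells exposed to compound at the indicated concentrations for 48 h. SIRT1, SIRT2 and SIRT3 levels were read by immunoblot.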

[4] = biological target: T2, Protein cereblon/NAD-dependent protein deacetylase sirtuin-2 (Homo sapiens); experiment: Protac activity at CRBN/SIRT2 in human MCF7 cells assessed as SIRT2 degradation at 5 to 10 uM after 48 hrs by immunoblot analysis; type: cell-based; settings: dose microM 5-10, time 48.0 hrs; method in brief: as §2
[5] = biological target: T3, NAD-dependent protein deacetylase sirtuin-2 (Homo sapiens, UniProt Q8IXJ6); experiment: Inhibition of human SIRT2 defatty-acylation activity using peptide substrate in presence of NAD+ by HPLC analysis
T3 sequence (Q8IXJ6 whole entry): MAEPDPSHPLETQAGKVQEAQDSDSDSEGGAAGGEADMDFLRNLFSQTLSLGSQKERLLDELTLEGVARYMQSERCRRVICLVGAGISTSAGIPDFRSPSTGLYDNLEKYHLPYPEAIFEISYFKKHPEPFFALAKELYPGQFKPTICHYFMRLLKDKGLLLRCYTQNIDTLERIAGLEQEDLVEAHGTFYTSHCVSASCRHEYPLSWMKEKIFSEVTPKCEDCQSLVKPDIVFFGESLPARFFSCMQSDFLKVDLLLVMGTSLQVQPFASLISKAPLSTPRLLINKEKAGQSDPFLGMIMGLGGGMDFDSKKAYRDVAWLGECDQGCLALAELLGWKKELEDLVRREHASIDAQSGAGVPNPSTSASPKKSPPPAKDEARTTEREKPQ

[6] = biological target: T3, NAD-dependent protein deacetylase sirtuin-2; experiment: Inhibition of human SIRT2 defatty-acylation activity using peptide substrate preincubated in presence of NAD+ followed by substrate addition by HPLC analysis
Method in brief: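 SIRT2 defatty-acylase reaction with compound at a range of concentrations. Compound was preincubated with NAD+ and SIRT2 before the peptide substrate was added. IC50 derived from the dose series.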

[7] = biological target: NAD-dependent protein deacylase sirtuin-6 (Homo sapiens, UniProt Q8N6T7); experiment: Inhibition of human SIRT6 deacetylation activity using H3K9Ac as substrate preincubated for 15 mins in presence of NAD+ followed by substrate addition by HPLC analysis; method in brief: as §1
[8] = biological target: T4, NAD-dependent protein deacetylase sirtuin-3, mitochondrial (Homo sapiens, UniProt Q9NTG7); experiment: Inhibition of human SIRT3 deacetylation activity using H3K9Ac as substrate preincubated for 15 mins in presence of NAD+ followed by substrate addition by HPLC analysis; method in brief: as §1
T4 sequence (Q9NTG7 whole entry): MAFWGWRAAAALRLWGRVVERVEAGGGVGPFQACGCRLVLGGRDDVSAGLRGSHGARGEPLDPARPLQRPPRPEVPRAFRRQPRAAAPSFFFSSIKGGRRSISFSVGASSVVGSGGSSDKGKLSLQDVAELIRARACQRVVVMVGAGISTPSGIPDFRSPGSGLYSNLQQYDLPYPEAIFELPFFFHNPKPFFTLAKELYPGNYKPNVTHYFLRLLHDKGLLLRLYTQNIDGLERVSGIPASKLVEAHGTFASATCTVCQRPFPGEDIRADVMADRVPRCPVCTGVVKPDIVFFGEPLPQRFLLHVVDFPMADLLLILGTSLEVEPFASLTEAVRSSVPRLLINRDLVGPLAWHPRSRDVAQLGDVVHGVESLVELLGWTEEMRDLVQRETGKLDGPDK

[9] = species: Homo sapiens; experiment: Selectivity ratio of IC50 for inhibition of human SIRT1 deacetylation activity to IC50 for inhibition of human SIRT2 deacetylation activity
Method in brief: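 Ratio of SIRT1 deacetylase IC50 to SIRT2 deacetylase IC50, both measured with compound, NAD+ and enzyme preincubated before peptide substrate addition.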

[10] = biological target: T2, Protein cereblon/NAD-dependent protein deacetylase sirtuin-2 (Homo sapiens); experiment: Protac activity at CRBN/SIRT2 in human MCF7 cells assessed as SIRT2 degradation at 25 uM by immunoblot analysis; type: cell-based
Method in brief: (§3)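 MCF7 cells treated at a fixed concentration (10 or 25 μM) and harvested at several incubation times; SIRT2 level read by immunoblot.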

[11] = biological target: T5, Protein cereblon/NAD-dependent protein deacetylase sirtuin-1 (Homo sapiens) (UniProt Q96EB6+Q96SW2); experiment: Protac activity at CRBN/SIRT1 in human BT549 cells assessed as SIRT1 degradation at 5 to 10 uM after 48 hrs by immunoblot analysis; type: cell-based; settings: BT-549, dose microM 5-10, time 48.0 hrs
Method in brief: (§4)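 MCF7 or BT-549 cells exposed to inhibitor at the indicated concentrations for 48 h; SIRT1, SIRT2 and SIRT3 levels read by immunoblot.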

[12] = biological target: T2, Protein cereblon/NAD-dependent protein deacetylase sirtuin-2 (Homo sapiens); experiment: Protac activity at CRBN/SIRT2 in human MCF7 cells assessed as SIRT2 degradation at 10 uM by immunoblot analysis; type: cell-based; settings: TDE = time-dependent effect; method in brief: as §3
[13] = biological target: T6, Protein cereblon/NAD-dependent protein deacetylase sirtuin-3, mitochondrial (Homo sapiens) (UniProt Q9NTG7+Q96SW2); experiment: Protac activity at CRBN/SIRT3 in human MCF7 cells assessed as SIRT3 degradation at 5 to 10 uM after 48 hrs by immunoblot analysis; type: cell-based; settings: dose microM 5-10, time 48.0 hrs; method in brief: as §4
[14] = biological target: T6, Protein cereblon/NAD-dependent protein deacetylase sirtuin-3, mitochondrial (Homo sapiens); experiment: Protac activity at CRBN/SIRT3 in human BT549 cells assessed as SIRT3 degradation at 5 to 10 uM after 48 hrs by immunoblot analysis; type: cell-based; settings: BT-549, dose microM 5-10, time 48.0 hrs; method in brief: as §4
[15] = biological target: T3, NAD-dependent protein deacetylase sirtuin-2; experiment: Inhibition of human SIRT2 deacetylation activity using H3K9Ac as substrate preincubated for 15 mins in presence of NAD+ by HPLC analysis; method in brief: as §1
[16] = biological target: T5, Protein cereblon/NAD-dependent protein deacetylase sirtuin-1 (Homo sapiens); experiment: Protac activity at CRBN/SIRT1 in human MCF7 cells assessed as SIRT1 degradation at 5 to 10 uM after 48 hrs by immunoblot analysis; type: cell-based; settings: dose microM 5-10, time 48.0 hrs; method in brief: as §4
[17] = biological target: T2, Protein cereblon/NAD-dependent protein deacetylase sirtuin-2 (Homo sapiens); experiment: Protac activity at CRBN/SIRT2 in human MDA-MB-231 cells assessed as SIRT2 degradation after 48 hrs by immunoblot analysis; type: cell-based
Method in brief: (§5)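 In MDA-MB-231 and MDA-MB-468 cells, SIRT2 was assessed by immunoblot after compound treatment.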

[18] = biological target: T3, NAD-dependent protein deacetylase sirtuin-2; experiment: Inhibition of human SIRT2 deacetylation activity using H3K9Ac as substrate in presence of NAD+ by HPLC analysis
[19] = biological target: T2, Protein cereblon/NAD-dependent protein deacetylase sirtuin-2 (Homo sapiens); experiment: Protac activity at CRBN/SIRT2 in human MDA-MB-468 cells assessed as SIRT2 degradation after 48 hrs by immunoblot analysis; type: cell-based; method in brief: as §5
[20] = biological target: T2, Protein cereblon/NAD-dependent protein deacetylase sirtuin-2 (Homo sapiens); experiment: Protac activity at CRBN/SIRT2 in human MCF7 cells assessed as SIRT2 degradation at 5 uM by immunoblot analysis; type: cell-based
[21] = biological target: T2, Protein cereblon/NAD-dependent protein deacetylase sirtuin-2 (Homo sapiens); experiment: Protac activity at CRBN/SIRT2 in human HEK293T cells stably expressing flag-tagged K-Ras4a assessed as inhibition of SIRT2 defatty-acylation at 10 uM incubated for 42 hrs followed by Alkyne-14 addition and measured after 6 hrs by immunoprecipitation based assay; type: cell-based; settings: HEK-293T
Method in brief: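 HEK 293T cells stably expressing Flag-tagged K-Ras4a-G12V were treated for 42 h, then labelled with 50 μM Alk-14 for a further 6 h. K-Ras4a was immunoprecipitated via Flag, and a fluorescent dye was attached by click chemistry. NH2OH removed cysteine fatty acylation. Lysine fatty acylation was read by in-gel fluorescence and quantified relative to DMSO.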

[22] = test system: MCF7; experiment: Cytotoxicity against human MCF7 cells assessed as reduction in cell viability after 72 hrs; type: functional, cell-based
Method in brief: (§6)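 Cells incubated with compound or thalidomide for 72 h; cell viability read out at the end of exposure.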

[23] = test system: MDA-MB-231; experiment: Cytotoxicity against human MDA-MB-231 cells assessed as reduction in cell viability after 72 hrs; type: functional, cell-based; method in brief: as §6

T2 sequence (Q96SW2 whole entry, looked up, one chain of several): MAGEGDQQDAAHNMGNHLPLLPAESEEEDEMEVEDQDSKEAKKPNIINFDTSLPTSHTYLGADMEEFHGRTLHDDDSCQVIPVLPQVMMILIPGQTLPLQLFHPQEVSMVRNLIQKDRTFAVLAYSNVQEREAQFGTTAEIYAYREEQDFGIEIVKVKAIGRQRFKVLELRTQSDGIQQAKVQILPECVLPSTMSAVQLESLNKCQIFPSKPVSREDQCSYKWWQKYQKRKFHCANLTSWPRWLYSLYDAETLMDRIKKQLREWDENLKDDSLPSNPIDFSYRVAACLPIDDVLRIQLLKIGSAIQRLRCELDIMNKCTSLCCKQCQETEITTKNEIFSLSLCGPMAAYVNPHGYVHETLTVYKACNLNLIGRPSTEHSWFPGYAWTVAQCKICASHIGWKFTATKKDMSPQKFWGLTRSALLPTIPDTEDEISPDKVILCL
T6 sequence (Q96SW2 whole entry, looked up, one chain of several): as above
T5 sequence (Q96SW2 whole entry, looked up, one chain of several): as above
Sequence of NAD-dependent protein deacylase sirtuin-6 (Q8N6T7 whole entry): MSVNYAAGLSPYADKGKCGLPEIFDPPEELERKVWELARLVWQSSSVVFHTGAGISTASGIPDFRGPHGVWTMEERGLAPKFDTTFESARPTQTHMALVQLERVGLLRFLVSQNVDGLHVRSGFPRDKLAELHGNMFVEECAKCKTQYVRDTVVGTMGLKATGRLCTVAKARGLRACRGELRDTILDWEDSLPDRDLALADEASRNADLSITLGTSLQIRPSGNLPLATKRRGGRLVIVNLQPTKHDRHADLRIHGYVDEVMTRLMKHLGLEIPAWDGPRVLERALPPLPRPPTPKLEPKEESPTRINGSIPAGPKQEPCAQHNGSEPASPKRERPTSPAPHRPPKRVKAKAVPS
Sequence of NAD-dependent protein deacylase sirtuin-5, mitochondrial (Q9NXA8 whole entry): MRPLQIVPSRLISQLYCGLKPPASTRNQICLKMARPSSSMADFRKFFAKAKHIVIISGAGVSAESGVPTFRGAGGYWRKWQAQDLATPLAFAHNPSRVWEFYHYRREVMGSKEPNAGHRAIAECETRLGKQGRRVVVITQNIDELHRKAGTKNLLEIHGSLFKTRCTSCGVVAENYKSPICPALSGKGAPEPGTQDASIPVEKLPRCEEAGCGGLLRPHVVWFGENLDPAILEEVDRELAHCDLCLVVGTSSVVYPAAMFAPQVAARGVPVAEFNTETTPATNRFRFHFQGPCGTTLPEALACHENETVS

## CCCCCCCCCCCCCC(=S)NCCCC[C@H](NC(=O)CCOCCOCCNc1cccc2c1C(=O)N(C1CCC(=O)NC1=O)C2=O)C(=O)Nc1ccccc1 (some centres undefined)
[1]
  IC50: 37 µM
[2]
  IC50: > 83 µM
[3]
  Activity: Active
[4]
  Activity: Active
[5]
  IC50: > 83 µM
[6]
  IC50: 0.17 µM
[7]
  IC50: > 83 µM
[8]
  IC50: > 83 µM
[9]
  Ratio IC50: 500
[10]
  Activity: inactive
[11]
  Activity: inactive
[12]
  Activity: Tde
[13]
  Activity: inactive
[14]
  Activity: inactive
[15]
  IC50: 0.069 µM
[16]
  Activity: inactive
[17]
  Activity: Active
[18]
  IC50: 0.12 µM
[19]
  Activity: Active

## O=C(O)CCOCCOCCOCCOCCNc1cccc2c1C(=O)N(C1CCC(=O)NC1=O)C2=O (centres undefined)
[20]
  Activity: inactive

## CCCCCCCCCCCCCC(=S)NCCCC[C@H](NC(=O)CCOCCOCCOCCOCCNc1cccc2c1C(=O)N(C1CCC(=O)N(C)C1=O)C2=O)C(=O)Nc1ccccc1 (some centres undefined)
[20]
  Activity: inactive

## CCCCCCCCCCCCCC(=S)NCCCC[C@H](NC(=O)OCc1ccccc1)C(=O)Nc1ccccc1
[2]
  IC50: > 83 µM
[3]
  Activity: inactive
[4]
  Activity: inactive
[21]
  Activity: inactive
[22]
  Activity: Active
[7]
  IC50: > 83 µM
[8]
  IC50: > 83 µM
[23]
  Activity: Active

Source: ChEMBL document CHEMBL4725483, “Simultaneous Inhibition of SIRT2 Deacetylase and Defatty-Acylase Activities via a PROTAC Strategy” (ACS Med Chem Lett, 2020)
